The target of assay [1] is T1, Alpha-1A adrenergic receptor (Rattus norvegicus, UniProt P43140).
T1 sequence (P43140 whole entry): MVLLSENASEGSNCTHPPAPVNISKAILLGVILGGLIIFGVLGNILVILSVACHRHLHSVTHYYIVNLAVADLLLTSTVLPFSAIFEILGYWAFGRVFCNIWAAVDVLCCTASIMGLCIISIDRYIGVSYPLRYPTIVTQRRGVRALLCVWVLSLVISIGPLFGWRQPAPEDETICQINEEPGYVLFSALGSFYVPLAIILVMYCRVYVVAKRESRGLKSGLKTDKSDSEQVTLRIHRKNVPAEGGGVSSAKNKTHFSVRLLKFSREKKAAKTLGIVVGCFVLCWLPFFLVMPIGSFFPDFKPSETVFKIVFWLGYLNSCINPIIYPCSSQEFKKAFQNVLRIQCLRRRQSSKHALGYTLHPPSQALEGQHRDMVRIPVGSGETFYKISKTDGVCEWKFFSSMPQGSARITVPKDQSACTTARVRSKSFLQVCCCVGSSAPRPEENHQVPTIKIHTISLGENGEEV
Nature of the assay: Antagonistic activity against (-)-noradrenaline-induced contraction of rat prostatic vas deferens (alpha1A receptor). In kind it is functional, tissue-based. To be noted: read-out: pA2 (converted). In outline:
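Rat prostatic vas deferens portion equilibrated 60 min, washed every 15 min, primed twice with 10 µM noradrenaline, re-equilibrated 60 min; control noradrenaline concentration-response curve, then antagonist 30 min before repeat curve.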

Assay [2] addresses T2, Alpha-1A adrenergic receptor (Homo sapiens, UniProt P35348).
T2 sequence (P35348 whole entry): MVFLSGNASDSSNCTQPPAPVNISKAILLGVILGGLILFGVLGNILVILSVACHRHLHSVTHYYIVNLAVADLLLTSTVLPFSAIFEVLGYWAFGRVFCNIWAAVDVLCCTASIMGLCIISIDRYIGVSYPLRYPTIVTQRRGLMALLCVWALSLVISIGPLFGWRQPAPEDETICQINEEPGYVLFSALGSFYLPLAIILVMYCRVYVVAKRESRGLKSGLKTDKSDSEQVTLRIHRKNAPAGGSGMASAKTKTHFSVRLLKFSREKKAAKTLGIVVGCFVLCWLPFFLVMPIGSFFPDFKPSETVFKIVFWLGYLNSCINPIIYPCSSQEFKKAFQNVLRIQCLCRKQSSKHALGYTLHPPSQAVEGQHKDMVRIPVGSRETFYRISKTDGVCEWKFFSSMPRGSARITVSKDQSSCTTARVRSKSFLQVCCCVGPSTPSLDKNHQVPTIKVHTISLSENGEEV
Nature of the assay: Affinity constant towards human recombinant Alpha-1A adrenergic receptor using [3H]prazosin (from CHO cells) as radioligand by radioligand binding assay. It counts as cell-based.

Assay [3] concerns the target Adrenergic receptors; alpha-1 A & B (Homo sapiens) (UniProt P35348+P35368). Nature of the assay: Selectivity over alpha-1a/alpha-1b. In kind it is protein assay.
The target in assay [4] is T3, Alpha-1B adrenergic receptor (Rattus norvegicus, UniProt P15823).
T3 sequence (P15823 whole entry): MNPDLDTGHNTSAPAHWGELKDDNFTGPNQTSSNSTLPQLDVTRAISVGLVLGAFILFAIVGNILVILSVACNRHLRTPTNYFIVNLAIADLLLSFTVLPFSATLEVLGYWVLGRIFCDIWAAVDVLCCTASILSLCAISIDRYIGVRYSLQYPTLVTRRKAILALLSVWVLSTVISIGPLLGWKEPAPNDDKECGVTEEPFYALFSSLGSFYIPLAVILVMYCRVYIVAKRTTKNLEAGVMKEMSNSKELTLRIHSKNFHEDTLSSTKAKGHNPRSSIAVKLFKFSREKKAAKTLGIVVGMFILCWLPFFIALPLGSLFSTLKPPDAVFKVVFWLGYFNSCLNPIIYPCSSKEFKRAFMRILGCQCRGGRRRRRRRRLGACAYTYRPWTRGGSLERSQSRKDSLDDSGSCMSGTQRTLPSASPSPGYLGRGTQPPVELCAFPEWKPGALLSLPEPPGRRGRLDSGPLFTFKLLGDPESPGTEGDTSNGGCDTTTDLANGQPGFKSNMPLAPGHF
Nature of the assay: Antagonistic activity against (-)-phenylephrine-induced contraction of rat spleen (Alpha-1B adrenergic receptor ). It counts as functional, tissue-based. To be noted: read-out: pA2 (converted). In short, it runs like this: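 Rat spleen strips in buffer containing 4 µM propranolol to block β-adrenoceptors, 1 g resting tension, 2 h equilibration. Isometric cumulative phenylephrine curves at 30 min intervals; first discarded, second control.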

Assay [5] concerns the target T4, Alpha-1D adrenergic receptor (Rattus norvegicus, UniProt P23944).
T4 sequence (P23944 whole entry): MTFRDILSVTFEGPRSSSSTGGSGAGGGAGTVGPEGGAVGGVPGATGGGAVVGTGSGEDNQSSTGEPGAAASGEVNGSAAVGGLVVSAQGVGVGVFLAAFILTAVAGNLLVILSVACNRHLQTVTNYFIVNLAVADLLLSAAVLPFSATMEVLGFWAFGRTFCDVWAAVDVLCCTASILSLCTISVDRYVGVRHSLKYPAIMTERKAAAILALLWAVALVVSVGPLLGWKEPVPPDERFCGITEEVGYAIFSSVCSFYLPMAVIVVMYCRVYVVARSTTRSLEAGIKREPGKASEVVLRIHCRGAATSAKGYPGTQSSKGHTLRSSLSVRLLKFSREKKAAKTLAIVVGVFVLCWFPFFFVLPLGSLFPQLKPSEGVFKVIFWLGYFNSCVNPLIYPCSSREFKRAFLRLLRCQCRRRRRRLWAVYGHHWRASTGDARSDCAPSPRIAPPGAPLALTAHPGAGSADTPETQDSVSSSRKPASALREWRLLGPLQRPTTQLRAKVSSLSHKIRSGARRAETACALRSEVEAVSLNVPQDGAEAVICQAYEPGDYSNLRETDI
The experiment in a line: Antagonistic activity against (-)-noradrenaline-induced contraction of rat thoracic aorta (Alpha-1D adrenergic receptor). In kind it is functional, tissue-based. To be noted: read-out: pA2 (converted). In short, it runs like this:
(§1)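 Endothelium-denuded rat thoracic aorta strips (denudation confirmed by no 100 µM acetylcholine relaxation after 1 µM noradrenaline) in Tyrode, 1 g tension, ≥2 h equilibration. Cumulative (-)-noradrenaline curves at 1 h intervals; third as control, antagonist 30 min before fourth.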

The target of assay [6] is T5, Alpha-1D adrenergic receptor (Rattus norvegicus) (UniProt P23944).
T5 sequence (whole entry): T4 sequence (P23944 whole entry)
Nature of the assay: Inhibition of (-)-noradrenaline-induced contraction of rat thoracic aorta (Alpha-1D adrenergic receptor). In kind it is functional, tissue-based. In short, it runs like this: as §1

One may read the Ki as the dissociation constant of the complex between target and ligand, obtained from inhibition or displacement. With `COc1ccccc1OCCNCC1COC(c2ccccc2)(c2ccccc2)O1.O=C(O)C(=O)O` (centres undefined), the Kb is 29.5 nM in assay [1], 43.7 nM in assay [4] and 2.24 nM in assay [5]. For the same compound, the Ki in assay [2] is 24.5 nM. This compound also showed a Selectivity in assay [3] of 2.
As usually defined, the pKb is the Kb on a negative log10 scale, so that one unit is a factor of ten. Regarding `C[N+](C)(CCOc1ccccc1)CC1COC(c2ccccc2)(c2ccccc2)O1.O=C([O-])C(=O)O` (centres undefined), in assay [2], the Ki is 33.9 nM. This compound registered a Selectivity in assay [3] of 0.6. In assay [6], this compound registered a pKb of 6.19.
On to `CN(CCOc1ccccc1)CC1COC(c2ccccc2)(c2ccccc2)O1.O=C(O)C(=O)O` (centres undefined), for which the inhibition constant Ki in assay [2] was 832 nM. The compound also yielded a Selectivity in assay [3] of 0.3. Besides, in assay [6], the pKb came to 6.06.
For the compound `O=C(O)C(=O)O.c1ccc(OCCNCC2COC(c3ccccc3)(c3ccccc3)O2)cc1` (centres undefined), the Ki in assay [2] is 37.2 nM. In assay [3], this compound yielded a Selectivity of 2. Further, in assay [5], the Kb was 4.27 nM.

These data come from ChEMBL document CHEMBL1136765, “1,3-dioxolane-based ligands as a novel class of alpha1-adrenoceptor antagonists” (J Med Chem, 2003).
